What was measured:
[1] = target: T1, 2-5A-dependent ribonuclease (Mus musculus, UniProt Q05921); experiment: (§1) Compound was tested for activation of RNase L by measuring concentration required for 50% inhibition of protein synthesis in mouse L cell extracts; type: cell-based
T1 sequence (Q05921 whole entry): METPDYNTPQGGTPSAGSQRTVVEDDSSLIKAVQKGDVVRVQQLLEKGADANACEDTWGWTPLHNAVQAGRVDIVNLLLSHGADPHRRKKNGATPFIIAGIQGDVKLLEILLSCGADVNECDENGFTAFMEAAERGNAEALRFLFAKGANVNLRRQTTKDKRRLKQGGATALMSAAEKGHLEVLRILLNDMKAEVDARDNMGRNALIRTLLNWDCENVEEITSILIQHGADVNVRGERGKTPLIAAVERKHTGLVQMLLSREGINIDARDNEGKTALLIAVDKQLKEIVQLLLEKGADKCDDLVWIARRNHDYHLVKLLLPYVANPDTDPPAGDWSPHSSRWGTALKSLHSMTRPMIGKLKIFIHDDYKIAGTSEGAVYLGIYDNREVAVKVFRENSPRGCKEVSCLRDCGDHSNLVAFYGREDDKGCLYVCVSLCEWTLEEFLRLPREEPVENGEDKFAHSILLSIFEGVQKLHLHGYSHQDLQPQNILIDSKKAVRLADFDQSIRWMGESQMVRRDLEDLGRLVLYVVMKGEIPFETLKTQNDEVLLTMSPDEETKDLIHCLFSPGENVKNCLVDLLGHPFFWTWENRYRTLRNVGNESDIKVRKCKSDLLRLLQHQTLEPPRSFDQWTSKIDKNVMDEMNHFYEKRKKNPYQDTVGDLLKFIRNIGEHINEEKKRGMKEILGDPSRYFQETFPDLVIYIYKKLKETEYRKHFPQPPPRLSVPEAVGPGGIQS

[2] = target: T2, 2-5A-dependent ribonuclease (Mus musculus) (UniProt Q05921); experiment: Binding affinity against 2-5A-dependent RNase L in mouse L cell extracts using ppp5'A2p5'A2'p5'A3'[32P]pCp as a radioactive probe; type: cell-free
T2 sequence (whole entry): T1 sequence (Q05921 whole entry)
How it was run: (§2)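 Crude mouse L cell extract served as the RNase L source, with ppp5'A2'p5'A2'p5'A3'[32P]p5'Cp as the radioactive probe, in a competition binding assay on nitrocellulose. The value is the analogue concentration giving 50% displacement of the probe from the endonuclease–nitrocellulose complex.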

[3] = target: T1, 2-5A-dependent ribonuclease; experiment: (§3) compound was tested for activation of RNase L by measuring concentration required for 50% inhibition of protein synthesis in mouse L cell extracts; type: cell-based
How it was run: (§4)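 Cell-free translation was run in mouse L cell extract programmed with EMCV RNA, with creatine kinase, amino acids and [3H]leucine added. At set times, aliquots were spotted onto filter disks presoaked in 15% trichloroacetic acid to measure incorporation. The value is the concentration giving 50% inhibition of protein synthesis.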

[4] = target: T2, 2-5A-dependent ribonuclease (Mus musculus); experiment: as §3; type: cell-based; how it was run: as §4
Mus musculus [5] = species: Mus musculus; experiment: Compound measured for the stability in 20% mouse in L cell extracts in the presence of ATP at 120 min; type: functional, organism-based
[6] = target: T2, 2-5A-dependent ribonuclease (Mus musculus); experiment: Binding affinity against 2-5A-dependent RNase L in mouse L cell extract using ppp5'A2p5'A2'p5'A3'[32P]pCp as a radioactive probe; type: cell-free; how it was run: as §2
Mus musculus [7] = species: Mus musculus; experiment: Compound measured for the stability in 20% mouse in L cell extracts in the absence of ATP at 0 min; type: functional
Mus musculus [8] = species: Mus musculus; experiment: Compound measured for the stability in 20% mouse in L cell extracts in the absence of ATP at 90 min; type: functional
Mus musculus [9] = species: Mus musculus; experiment: Compound measured for the stability in 20% mouse in L cell extracts in the presence of ATP at 0 min; type: functional, organism-based
Mus musculus [10] = species: Mus musculus; experiment: Compound measured for the stability in 20% mouse in L cell extracts in the presence of ATP at 40 min; type: functional, organism-based
Mus musculus [11] = species: Mus musculus; experiment: Compound measured for the stability in 20% mouse in L cell extracts in the presence of ATP at 12 hr; type: functional, organism-based
Mus musculus [12] = species: Mus musculus; experiment: Compound measured for the stability in 20% mouse in L cell extracts in the presence of ATP at 75 min; type: functional, organism-based
[13] = target: T2, 2-5A-dependent ribonuclease (Mus musculus); experiment: as §1; type: cell-based; how it was run: as §4
Mus musculus [14] = species: Mus musculus; experiment: Compound measured for the stability in 20% mouse in L cell extracts in the presence of ATP at 220 min; type: functional, organism-based
Mus musculus [15] = species: Mus musculus; experiment: Compound measured for the stability in 20% mouse in L cell extracts in the absence ot ATP at 40 min.; type: functional, organism-based
Mus musculus [16] = species: Mus musculus; experiment: Compound measured for the stability in 20% mouse in L cell extracts in the absence ot ATP at 150 min; type: functional
Mus musculus [17] = species: Mus musculus; experiment: Compound measured for the stability in 20% mouse in L cell extracts in the presence ot ATP at 12 hr; type: functional, organism-based
Mus musculus [18] = species: Mus musculus; experiment: Compound measured for the stability in 20% mouse in L cell extracts in the presence of ATP at 0 min.; type: functional, organism-based
Mus musculus [19] = species: Mus musculus; experiment: Compound measured for the stability in 20% mouse in L cell extracts in the absence ot ATP at 12 hr; type: functional
Mus musculus [20] = species: Mus musculus; experiment: Compound measured for the stability in 20% mouse in L cell extracts in the presence ot ATP at 150 min; type: functional
Mus musculus [21] = species: Mus musculus; experiment: Compound measured for the stability in 20% mouse in L cell extracts in the absence ot ATP at 75 min; type: functional
Mus musculus [22] = species: Mus musculus; experiment: Compound measured for the stability in 20% mouse in L cell extracts in the presence ot ATP at 40 min.; type: functional, organism-based
Mus musculus [23] = species: Mus musculus; experiment: Compound measured for the stability in 20% mouse in L cell extracts in the presence ot ATP at 75 min; type: functional, organism-based
Mus musculus [24] = species: Mus musculus; experiment: Compound measured for the stability in 20% mouse in L cell extracts in the absence ot ATP at 240 min; type: functional, organism-based
Mus musculus [25] = species: Mus musculus; experiment: Compound measured for the stability in 20% mouse in L cell extracts in the absence ot ATP at 0 min.; type: functional
Mus musculus [26] = species: Mus musculus; experiment: Compound measured for the stability in 20% mouse in L cell extracts in the absence of ATP at 150 min; type: functional
Mus musculus [27] = species: Mus musculus; experiment: Compound measured for the stability in 20% mouse in L cell extracts in the absence of ATP at 120 min; type: functional
Mus musculus [28] = species: Mus musculus; experiment: Compound measured for the stability in 20% mouse in L cell extracts in the absence of ATP at 30 min; type: functional
Mus musculus [29] = species: Mus musculus; experiment: Compound measured for the stability in 20% mouse in L cell extracts in the absence of ATP at 12 hr; type: functional
Mus musculus [30] = species: Mus musculus; experiment: Compound measured for the stability in 20% mouse in L cell extracts in the absence of ATP at 240 min; type: functional

## Nc1ncnc2c1ncn2[C@@H]1O[C@H](CO[P@](=O)(O)O[C@@H]2[C@H](O)[C@@H](CO[P@](=O)(O)O[C@@H]3[C@H](O)[C@@H](CO[P@](=O)(O)O[P@@](=O)(O)OP(=O)(O)O)O[C@H]3n3cnc4c(N)ncnc43)O[C@H]2n2cnc3c(N)ncnc32)[C@@H](O)[C@H]1O
[1]
  IC50: 2.3 nM

## Nc1ncnc2c1nc(Br)n2[C@@H]1O[C@H](COP(=O)(O)O[C@@H]2[C@H](O)[C@@H](COP(=O)(O)O[C@@H]3[C@H](O)[C@@H](COP(=O)(O)O[C@@H]4[C@H](O)[C@@H](COP(=O)(O)O)O[C@H]4n4c(Br)nc5c(N)ncnc54)O[C@H]3n3c(Br)nc4c(N)ncnc43)O[C@H]2n2c(Br)nc3c(N)ncnc32)[C@@H](O)[C@H]1O
[2]
  Activity: 4e-09
  Relative ability: 0.18
[3]
  IC50: 700 nM
[4]
  Relative activity: 0.0033

## Nc1ncnc2c1nc(Br)n2[C@@H]1O[C@H](COP(=O)(O)O[C@@H]2[C@H](O)[C@@H](COP(=O)(O)O[C@@H]3[C@H](O)[C@@H](COP(=O)(O)OP(=O)(O)OP(=O)(O)O)O[C@H]3n3c(Br)nc4c(N)ncnc43)O[C@H]2n2c(Br)nc3c(N)ncnc32)[C@@H](O)[C@H]1O
Mus musculus [5]
  Stability: 36%
[6]
  Activity: 8e-09
  Relative ability: 0.088
Mus musculus [7]
  Stability: 48%
Mus musculus [8]
  Stability: 3%
Mus musculus [9]
  Stability: 71%
Mus musculus [10]
  Stability: 54%
Mus musculus [11]
  Stability: 0%
Mus musculus [12]
  Stability: 46%
[1]
  IC50: 150 nM
[13]
  Relative activity: 0.015
Mus musculus [14]
  Stability: 16%

## Nc1ncnc2c1nc(Br)n2[C@H]1O[C@@H](COP(=O)(O)O[C@H]2[C@@H](O)[C@H](COP(=O)(O)O[C@H]3[C@@H](O)[C@H](COP(=O)(O)O[C@H]4[C@@H](O)[C@H](COP(=O)(O)O[C@H]5[C@@H](O)[C@H](COP(=O)(O)O)O[C@@H]5n5c(Br)nc6c(N)ncnc65)O[C@@H]4n4c(Br)nc5c(N)ncnc54)O[C@@H]3n3c(Br)nc4c(N)ncnc43)O[C@@H]2n2c(Br)nc3c(N)ncnc32)[C@H](O)[C@@H]1O
[2]
  Activity: 3e-09
  Relative ability: 0.23
[3]
  IC50: > 40000 nM
[4]
  Relative activity: < 6e-05

## Nc1ncnc2c1nc(Br)n2[C@@H]1O[C@H](COP(=O)(O)O[C@@H]2[C@H](O)[C@@H](COP(=O)(O)O[C@@H]3[C@H](O)[C@@H](CO)O[C@H]3n3c(Br)nc4c(N)ncnc43)O[C@H]2n2c(Br)nc3c(N)ncnc32)[C@@H](O)[C@H]1O
[2]
  Activity: 6e-07
  Relative ability: 0.0012
[3]
  IC50: > 50000 nM
[4]
  Relative activity: < 5e-05

## Nc1ncnc2c1ncn2[C@@H]1O[C@H](COP(=O)(O)O[C@@H]2[C@H](O)[C@@H](COP(=O)(O)O[C@@H]3[C@H](O)[C@@H](COP(=O)(O)OP(=O)(O)OP(=O)(O)O)O[C@H]3n3cnc4c(N)ncnc43)O[C@H]2n2cnc3c(N)ncnc32)[C@@H](O)[C@H]1O
[13]
  Relative activity: 1

## Nc1ncnc2c1nc(Br)n2[C@@H]1O[C@H](COP(=O)(O)O[C@@H]2[C@H](O)[C@@H](COP(=O)(O)O[C@@H]3[C@H](O)[C@@H](COP(=O)(O)O[C@@H]4[C@H](O)[C@@H](CO)O[C@H]4n4c(Br)nc5c(N)ncnc54)O[C@H]3n3c(Br)nc4c(N)ncnc43)O[C@H]2n2c(Br)nc3c(N)ncnc32)[C@@H](O)[C@H]1O
[2]
  Activity: 3e-08
  Relative ability: 0.023
[3]
  IC50: > 200000 nM
[4]
  Relative activity: < 1e-05

## Nc1ncnc2c1nc(Br)n2[C@@H]1O[C@H](COP(=O)(O)O[C@@H]2[C@H](O)[C@@H](COP(=O)(O)O[C@@H]3[C@H](O)[C@@H](COP(=O)(O)O)O[C@H]3n3c(Br)nc4c(N)ncnc43)O[C@H]2n2c(Br)nc3c(N)ncnc32)[C@@H](O)[C@H]1O
Mus musculus [15]
  Stability: 88%
[2]
  Activity: 2e-08
Mus musculus [16]
  Stability: 77%
Mus musculus [17]
  Stability: 53%
[6]
  Relative ability: 0.035
Mus musculus [18]
  Stability: 100%
Mus musculus [19]
  Stability: 22%
Mus musculus [20]
  Stability: 84%
Mus musculus [21]
  Stability: 82%
Mus musculus [22]
  Stability: 99%
Mus musculus [23]
  Stability: 89%
Mus musculus [24]
  Stability: 76%
Mus musculus [25]
  Stability: 100%
[1]
  IC50: 1000 nM
[13]
  Relative activity: 0.0023

## Nc1ncnc2c1nc(Br)n2[C@@H]1O[C@H](COP(=O)(O)O[C@@H]2[C@H](O)[C@@H](COP(=O)(O)O[C@@H]3[C@H](O)[C@@H](COP(=O)(O)OP(=O)(O)O)O[C@H]3n3c(Br)nc4c(N)ncnc43)O[C@H]2n2c(Br)nc3c(N)ncnc32)[C@@H](O)[C@H]1O
Mus musculus [26]
  Stability: 55%
Mus musculus [27]
  Stability: 67%
[2]
  Activity: 3e-09
  Relative ability: 0.23
Mus musculus [7]
  Stability: 100%
Mus musculus [28]
  Stability: 80%
Mus musculus [8]
  Stability: 70%
Mus musculus [9]
  Stability: 100%
Mus musculus [29]
  Stability: 0%
Mus musculus [10]
  Stability: 87%
Mus musculus [11]
  Stability: 47%
Mus musculus [12]
  Stability: 71%
Mus musculus [30]
  Stability: 0%
[1]
  IC50: 46 nM
[13]
  Relative activity: 0.05
Mus musculus [14]
  Stability: 70%

— ChEMBL document CHEMBL1123490, “Synthesis and biological activities of oligo(8-bromoadenylates) as analogues of 5'-O-triphosphoadenylyl(2'----5')adenylyl(2'----5')adenosine” (J Med Chem, 1986)
